Assay: Toxicity liver stage against HepG2, at 10uM
Format: cell-based
Design: test concentration 10 uM, cell line HepG2-A16-CD81EGFP
Conditions: human, HepG2-A16-CD81EGFP cells; read-out: INHIBITION
Outline: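 Uninfected HepG2-A16-CD81EGFP cells, 3 × 10^3 per well, 1536-well, plated on prespotted compound at 10 μM final, parasite-free screening media added to match infected plates; puromycin 10 μM positive, DMSO 0.5% negative; run in parallel with 48 h PbLuc assay at 37 °C, 5% CO2; viability by CellTiter-Glo luminescence, normalized to controls.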
For CC1(C)CNC(=O)CN(C(=O)CCc2ccccc2)C1, the cytotoxicity at 10 µM was -8.57%. For O=C1CN(S(=O)(=O)CC(F)(F)F)CC(O)CN1CCCc1ccccc1 (stereo unspecified), the cytotoxicity at 10 µM was -7.99%. O=C(Nc1cnc(Oc2ccccc2F)nc1)C1CC1 gave a cytotoxicity at 10 µM of 0.0701%. COc1ccc(C(C)N(C)Cc2c(C(C)C)[nH]c3ncccc23)cc1 (stereo unspecified) gave a cytotoxicity at 10 µM of -7.99%. In the case of Cc1nc(C2CCCN2C(=O)c2ccccc2)ncc1C(N)=O (stereo unspecified), the cytotoxicity at 10 µM is reported as -1.47%. In the case of CN(Cc1ccc2c(c1)OCO2)Cc1cscn1, the cytotoxicity at 10 µM is reported as -11.1%. For CS(=O)(=O)NCCC(=O)Nc1ccccc1N1CCc2ccccc21, the cytotoxicity at 10 µM was 11.9%. For COC(=O)c1ccc(N2CCN(C(=O)CC(F)(F)F)C(C)C2)cc1 (stereo unspecified), the cytotoxicity at 10 µM was 4.42%. Cc1ccc(C(=O)NCCCN(C)S(C)(=O)=O)c(=O)[nH]1 gave a cytotoxicity at 10 µM of -5.89%. In the case of COc1cc(CN(C)C(=O)NCc2ccccn2)ccc1SC, the cytotoxicity at 10 µM is reported as -8.42%. For CCC(CC)c1cc(CNC(=O)N2CCC(CO)CC2)on1, the cytotoxicity at 10 µM was 3.76%. Compound CCc1nc(CN2CCCN(c3cnc4ccccc4n3)CC2)no1 has a cytotoxicity at 10 µM of 22%. In the case of O=C(c1ccc2[nH]ccc2c1)N1CCCCC1c1nc[nH]n1 (stereo unspecified), the cytotoxicity at 10 µM is reported as -9.04%. Cc1nc2n(n1)CC(NCC(=O)NCCC1=CCCCC1)CC2 (stereo unspecified) showed a cytotoxicity at 10 µM of -9.36%. CC(NCC1CCN(CCO)CC1)c1cccc(Cl)c1 (stereo unspecified) showed a cytotoxicity at 10 µM of -12.5%. CC(NC(=O)Nc1nccs1)C(=O)NC1CCCC1 (stereo unspecified) gave a cytotoxicity at 10 µM of 1.87%. O=C(NCc1cccc(F)c1)Nc1ccn(CCN2CCOCC2)n1 showed a cytotoxicity at 10 µM of -8.45%. With Cc1cnn(CCNCc2c(C)nn(-c3ccccc3)c2C)c1 the cytotoxicity at 10 µM was -14.1%. With O=S(=O)(NCc1ccc(S(=O)(=O)N2CCCC2)s1)c1cc(Cl)cc(Cl)c1 the cytotoxicity at 10 µM was -11.1%. Work on CC(NCCN1CCC(N(C)C)CC1)c1ccc(F)cc1N(C)C (stereo unspecified) yielded a cytotoxicity at 10 µM of -13%. For CCCc1nn(Cc2ccc(Br)s2)c(=O)o1, the cytotoxicity at 10 µM was 3.81%. COc1ccc(C(C)N2CCC(CO)CC2)cc1Cl (stereo unspecified) showed a cytotoxicity at 10 µM of -51.1%. Cc1cccc(C(=O)N2CCN(S(C)(=O)=O)[C@@H](C)C2)c1C gave a cytotoxicity at 10 µM of 3.46%. CC(C)O[C@@H]1CC[C@H]2[C@H]1OCCN2C(=O)c1nn(C)c2ccccc12 gave a cytotoxicity at 10 µM of -0.824%. Work on c1ccc(CN2C[C@@H]3OCCN(c4cccnc4)[C@@H]3C2)nc1 yielded a cytotoxicity at 10 µM of -72.8%. For COCCC1COC2(CCN(C(=O)c3ccccc3)CC2)C1 (stereo unspecified), the cytotoxicity at 10 µM was -87.5%. Cc1nc(NCC2CC2)nc2c1COCC21CCN(CC(=O)N(C)C)C1 (stereo unspecified) gave a cytotoxicity at 10 µM of -78.5%. COCCO[C@H]1CCN(C(=O)c2ccsc2)[C@H]1Cc1ccncc1 gave a cytotoxicity at 10 µM of -75.4%. Compound Cc1noc(C)c1CN1CC[C@H]2C[C@H](c3nccs3)O[C@@H]2C1 has a cytotoxicity at 10 µM of -70.7%. For c1ccc(CO[C@H]2CC[C@H]3[C@H]2OCCN3CCN2CCCCC2)nc1, the cytotoxicity at 10 µM was -7.16%. CO[C@@H]1CO[C@@]2(CCCN(S(=O)(=O)c3ccccc3)C2)C1 gave a cytotoxicity at 10 µM of -79.8%. Work on CC1=N[C@@]2(CC[C@@H]3CN(S(=O)(=O)CC(C)C)C[C@@H]32)C(=O)N1CC(C)C yielded a cytotoxicity at 10 µM of -1.34%. CS(=O)(=O)N1CCC(c2nnc3ccc(C(=O)N4CCCC4)cn23)C1 (stereo unspecified) showed a cytotoxicity at 10 µM of 1.47%. COCCN(C)C(C(=O)O)c1ccc(F)c(Cl)c1 (stereo unspecified) showed a cytotoxicity at 10 µM of 12.2%. Work on CN(CCO)C[C@@H]1CN(C(=O)Cc2ccc3ccccc3c2)C[C@@H]1CO yielded a cytotoxicity at 10 µM of -1.96%. CCN(Cc1noc(C)n1)C(=O)C(c1cccc(C)c1)N(C)C (stereo unspecified) gave a cytotoxicity at 10 µM of -1.34%. For CN(CCc1ccccc1)Cc1cc(C(=O)N2CCSCC2)no1, the cytotoxicity at 10 µM was 3.88%. For COc1ccc2c(CN3CCCN(Cc4ccncc4)CC3)n[nH]c2c1, the cytotoxicity at 10 µM was -4.32%. Compound COC(=O)CNCC1(O)CCCN(Cc2cccc(F)c2F)C1=O (stereo unspecified) has a cytotoxicity at 10 µM of -6.87%. In the case of COc1cccc(CCC2CCCN(C(=O)c3ccc(=O)n(C)n3)C2)c1 (stereo unspecified), the cytotoxicity at 10 µM is reported as 4.34%. COc1cccn(CC(=O)N(C)CCC2CCOCC2)c1=O showed a cytotoxicity at 10 µM of -19%. For C[C@@H]1CN(CCOCc2ccccc2)CC[C@@]1(O)C1CCC1, the cytotoxicity at 10 µM was 1.4%. In the case of COc1ccc2c(CN3CCN(Cc4cccc(F)c4)CC3)n[nH]c2c1, the cytotoxicity at 10 µM is reported as -1.86%. CSCC1CCN(c2nc(N)ncc2C)CC1 showed a cytotoxicity at 10 µM of -5.2%. Cc1ccc(CN2C(=O)OCC2CO)c2ccccc12 (stereo unspecified) gave a cytotoxicity at 10 µM of -5.21%. COCc1cc(CNC(=O)c2cc(NC(C)=O)ccc2Cl)n[nH]1 gave a cytotoxicity at 10 µM of 5.3%. For O=C(COCC(F)(F)C(F)F)N1CCC(c2ncc[nH]2)CC1, the cytotoxicity at 10 µM was -53.9%. With COCC(=O)N1CCC2(CCCN(Cc3cc(OC)ccc3F)C2)C1 (stereo unspecified) the cytotoxicity at 10 µM was -1.62%. Compound COCCN1CCCC2(CCN(C(=O)c3cnc(O)cn3)C2)C1=O (stereo unspecified) has a cytotoxicity at 10 µM of 0.0942%. Compound CS(=O)(=O)N[C@H]1CN(C(=O)CCc2ccco2)C[C@@H]1C1CC1 has a cytotoxicity at 10 µM of 2.7%. Compound Cc1nc(NC(=O)NC2CC(=O)N(C)C2)nn1C(C)C (stereo unspecified) has a cytotoxicity at 10 µM of -8.15%. For Cc1cc(CC(C)NC(=O)COc2ccc(F)cc2F)[nH]n1 (stereo unspecified), the cytotoxicity at 10 µM was -49%. Compound CCc1nnc(CN2CCN(c3cccc(OC)c3)C(=O)C2)o1 has a cytotoxicity at 10 µM of 18.4%. Work on CN(Cc1ccccn1)C(C(=O)O)c1ccc2c(c1)OCO2 (stereo unspecified) yielded a cytotoxicity at 10 µM of 1.16%. For CCC(C)N(Cc1ccncc1)C(=O)CCC(=O)OC (stereo unspecified), the cytotoxicity at 10 µM was -14.5%. CCCn1ncc(C(=O)N(C)Cc2cc(C3CC3)[nH]n2)c1C gave a cytotoxicity at 10 µM of -4.65%. CNC(=O)c1cccc(C2CNCCN2C(C)=O)c1 (stereo unspecified) gave a cytotoxicity at 10 µM of 0.384%. Work on CC(C)Cc1cc(NC(=O)c2ccc(=O)[nH]n2)n(C)n1 yielded a cytotoxicity at 10 µM of -10.1%. NC(=O)NCC1CCCCN1C(=O)c1cccc(C(F)(F)F)c1 (stereo unspecified) gave a cytotoxicity at 10 µM of -7.32%. COCCCNC(=O)CN(C)C(=O)c1cc(C)ccc1O gave a cytotoxicity at 10 µM of -6.81%. With O=C(Nc1ccc(CCN2CCC(O)CC2)cc1)C1CCOCC1 the cytotoxicity at 10 µM was -8.08%. CC(C)(C)c1nnc(CN2CCOC(Cn3cncn3)C2)o1 (stereo unspecified) showed a cytotoxicity at 10 µM of -1.5%. Compound Cc1cc(C)n(CC2CN(Cc3cscn3)CCO2)n1 (stereo unspecified) has a cytotoxicity at 10 µM of -2.68%. For CC(C)Oc1ncccc1CNC(=O)N1CCC(C(N)=O)C1 (stereo unspecified), the cytotoxicity at 10 µM was -6.08%. Work on Cc1ccc(C2CCCN2Cc2nc3c(cnn3C)c(=O)[nH]2)cc1C (stereo unspecified) yielded a cytotoxicity at 10 µM of -0.858%. With CCN(CC1CCCO1)C(=O)Nc1ccc(F)cc1OC (stereo unspecified) the cytotoxicity at 10 µM was -8.98%. For COCCCN1CCc2cncnc2C1, the cytotoxicity at 10 µM was -9.68%. In the case of Cc1noc(Cl)c1CCC(=O)N1CCc2sccc2C1, the cytotoxicity at 10 µM is reported as 2.65%. For CC(NCc1ccc(F)cc1)c1ccc(OCC(=O)NC2CC2)cc1 (stereo unspecified), the cytotoxicity at 10 µM was 3.99%. With Cc1nc(C)n(C2CCCN(C(=O)c3csc(C(C)C)n3)C2)n1 (stereo unspecified) the cytotoxicity at 10 µM was -1.72%. With COc1ccc(CN2CCN(C(C)c3nc(C4CC4)no3)CC2)cc1 (stereo unspecified) the cytotoxicity at 10 µM was 4.31%. For Cc1nccc(C2(C)CCCNC2)n1 (stereo unspecified), the cytotoxicity at 10 µM was 9.22%. Work on COc1ccc(CN2CCn3cc(CN4CCN(C)CC4)nc3C2)cc1 yielded a cytotoxicity at 10 µM of -0.00161%. Work on COCCN1CCO[C@H]2CN(Cc3cc[nH]n3)C[C@H]21 yielded a cytotoxicity at 10 µM of -105%. COCCN1CCC2(C1)c1ccccc1S(=O)(=O)N2C (stereo unspecified) showed a cytotoxicity at 10 µM of 11.4%. With O=C([C@@H]1COC[C@H]2CN(C3CCCC3)C[C@H]21)N1CCCCO1 the cytotoxicity at 10 µM was -1.11%. For Fc1cnc(N2CCCC3(CCN(Cc4ccoc4)C3)C2)nc1 (stereo unspecified), the cytotoxicity at 10 µM was -80.6%. O=C(c1ccncc1)N1CCC2(CCCN(c3ncc(F)cn3)C2)C1 (stereo unspecified) showed a cytotoxicity at 10 µM of -105%. Compound Cn1ncc2c(NC3CCC(N)CC3)nc(C(C)(C)C)nc21 (stereo unspecified) has a cytotoxicity at 10 µM of 8%. In the case of CC(C)(C)c1ccc(OCC(=O)O)c(CN2C[C@H]3CC(O)C[C@H]3C2)c1 (stereo partly specified), the cytotoxicity at 10 µM is reported as 3.46%. In the case of Cc1nc[nH]c1CN1C[C@H]2CC[C@@H](C1)N(C(=O)CCn1cncn1)C2, the cytotoxicity at 10 µM is reported as 1.15%.

— ChEMBL document CHEMBL4513216, “Probing the Open Global Health Chemical Diversity Library for Multistage-Active Starting Points for Next-Generation Antimalarials” (ACS Infect Dis, 2020)
